System: MDA-MB-231
Assay: Antitumor activity against human MDA-MB-231 cells xenografted in BALB/c nu mouse assessed as tumor growth inhibition administered as ip qd for 19 days
Format: functional, organism-based
How it was run: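 Female athymic BALB/c-nu mice, 5–6 weeks old, were inoculated subcutaneously in the right flank with RPMI1640/10% FBS-cultured tumor cells (5 × 10^6 for MDA-MB-231). At about 100 mm3 (~10 days), mice were randomized 6 per group and dosed orally or intraperitoneally for 19 days. Vehicle controls received PBS containing DMSO. TGI = (control − treated mean tumor weight)/control mean tumor weight, at end of treatment.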

Q: `CC[C@H](C)[C@H](NC(=O)CC(C)(C)C)C(=O)N1Cc2cc(OCC(=O)NO)ccc2C[C@H]1C(=O)Nc1ccc(OC)cc1` was tested. Which TGI did it give?
A: Its TGI is “Dose-dependent effect”.
